Several values for one entry are separate records, joined by “and”; a condition that tells them apart may be missing. Identical values can stand only once.
Columns and labels:
Rattus norvegicus [1] = species: Rattus norvegicus; experiment: Values for substitution for Cocaine in rats Trained to discriminate Cocaine from saline; format: functional
Outline: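 Read-out is the percentage of responses on the cocaine-appropriate lever, with doses in µmol/kg. Lever selection was counted unreliable below 0.02 responses/s, and a point was dropped if fewer than half of subjects met this rate. Four to six rats per point. ED50 given with 95% confidence limits.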

Rattus norvegicus [2] = species: Rattus norvegicus; experiment: Compound was evaluated for inhibition of [3H]- dopamine uptake in rat caudate - putamen tissue.; format: functional
Outline: (§1)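 [3H]dopamine uptake into rat caudate-putamen tissue. IC50 values are the mean ± SEM of three experiments, each run in triplicate. Compounds were tested as HCl salts unless noted, some as fumarate salts.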

Mus musculus [3] = species: Mus musculus; experiment: Stimulation of locomotor activity of mice; format: functional
Outline: (§2)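 Mice given drug or saline vehicle, with horizontal activity counts recorded in 10 min periods over a 60 min session. Eight mice per dose, doses in µmol/kg. The dose-response used the first 30 min after injection. ED50 is from the dose-response, and the maximal stimulant effect and time course were also assessed.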

Mus musculus [4] = species: Mus musculus; experiment: Stimulation of locomotor activity of Mice; format: functional; outline: as §2
[5] = molecular target: T1, Sodium-dependent dopamine transporter (Rattus norvegicus, UniProt P23977); experiment: Displacement of [3H]WIN-35428 from dopamine transporter (DAT) in Rat Caudate Putamen; format: tissue-based
T1 sequence (P23977 whole entry): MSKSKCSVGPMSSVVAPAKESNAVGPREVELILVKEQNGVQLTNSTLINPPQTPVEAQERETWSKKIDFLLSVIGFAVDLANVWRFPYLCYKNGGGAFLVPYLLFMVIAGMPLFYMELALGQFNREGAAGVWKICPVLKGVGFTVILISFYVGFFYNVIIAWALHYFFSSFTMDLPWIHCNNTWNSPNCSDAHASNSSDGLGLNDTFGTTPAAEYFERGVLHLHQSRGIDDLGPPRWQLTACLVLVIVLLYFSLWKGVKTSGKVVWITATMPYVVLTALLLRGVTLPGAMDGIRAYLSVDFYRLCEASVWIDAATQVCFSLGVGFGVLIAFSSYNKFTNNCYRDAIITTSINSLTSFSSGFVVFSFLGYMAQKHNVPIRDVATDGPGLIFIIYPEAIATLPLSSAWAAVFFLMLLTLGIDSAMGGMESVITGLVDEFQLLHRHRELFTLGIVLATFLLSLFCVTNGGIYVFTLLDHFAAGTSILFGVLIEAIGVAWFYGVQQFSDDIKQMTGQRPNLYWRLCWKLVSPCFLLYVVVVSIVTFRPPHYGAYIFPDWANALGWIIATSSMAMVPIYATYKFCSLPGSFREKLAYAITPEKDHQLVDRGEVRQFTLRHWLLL
Outline: (§3)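 Ki is the inhibition constant derived for the unlabeled ligand. Values are the mean ± SEM of three experiments run in triplicate. Compounds were tested as HCl salts unless noted, some as fumarate salts. Data were fitted to single-site versus two-site binding models.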

Rattus norvegicus [6] = species: Rattus norvegicus; experiment: Compound was evaluated for inhibition of [3H]- dopamine Uptake in rat caudate - putamen tissue.; format: functional; outline: as §1
[7] = molecular target: T1, Sodium-dependent dopamine transporter; experiment: Compound was evaluated for its ability to displace [3H]WIN-35428 from dopamine transporter in rat caudate putamen tissue; format: tissue-based
Outline: as §3, with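 “Rat caudate-putamen tissue, displacing bound [3H]WIN 35,428. Ki” for “Ki”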

Compound: COC(=O)/C=C/C1C(c2ccccc2)CC2CCC1N2C (stereo not given)
- ED50 (Rattus norvegicus [1]): 12.8 µmol/kg
- IC50 (Rattus norvegicus [2]): 123 nM
- Max effect (Mus musculus [3]): 14996 Counts 10min-1
- ED50 (Mus musculus [4]): 4.74 µmol/kg
- Ki [5]: 22 nM

Compound: COC(=O)CCCCC1C(c2ccccc2)CC2CCC1N2C (stereo not given)
- IC50 (Rattus norvegicus [6]): 130 nM
- Ki [5]: 30 nM

Compound: CN1C2CCC1C(CCC(=O)c1ccccc1)C(c1ccccc1)C2 (stereo not given)
- IC50 (Rattus norvegicus [6]): 47 nM
- Ki [5]: 28 nM

Compound: CN1C2CCC1C(CCCc1ccccc1)C(c1ccccc1)C2 (stereo not given)
- IC50 (Rattus norvegicus [6]): 43 nM
- Ki [5]: 16 nM

Compound: COC(=O)/C=C/CCC1C(c2ccccc2)CC2CCC1N2C (stereo not given)
- IC50 (Rattus norvegicus [6]): 203 nM
- ED50 (Rattus norvegicus [1]): 15 µmol/kg
- ED50 (Mus musculus [3]): 9.21 µmol/kg
- Max effect (Mus musculus [3]): 17327 Counts 10min-1
- Ki [5]: 20 nM

Compound: COC(=O)CCC1C(c2ccccc2)CC2CCC1N2C (stereo not given)
- IC50 (Rattus norvegicus [2]): 166 nM
- Ki [5]: 23 nM

Compound: CN1C2CCC1C(CCCO)C(c1ccccc1)C2 (stereo not given)
- IC50 (Rattus norvegicus [6]): 64 nM
- ED50 (Rattus norvegicus [1]): 12.9 µmol/kg
- ED50 (Mus musculus [3]): 12 µmol/kg
- Max effect (Mus musculus [3]): 20820 Counts 10min-1
- Ki [5]: 11 nM

Compound: CN1C2CCC1C(/C=C/CO)C(c1ccccc1)C2 (stereo not given)
- IC50 (Rattus norvegicus [2]): 159 nM
- Ki [7]: 26 nM

Compound: COC(=O)[C@@H]1C2CC[C@H](C[C@@H]1c1ccccc1)N2C (single isomer, unassigned)
- IC50 (Rattus norvegicus [6]): 373 nM
- Ki [5]: 33 nM and 314 nM

Compound: COC(=O)[C@H]1[C@@H](OC(=O)c2ccccc2)C[C@@H]2CC[C@H]1N2C [COCAINE]
- ED50 (Rattus norvegicus [1]): 8.74 µmol/kg
- ED50 (Mus musculus [3]): 20.8 µmol/kg
- Max effect (Mus musculus [3]): 12518 Counts 10min-1

— ChEMBL document CHEMBL1129968, “Synthesis, dopamine transporter affinity, dopamine uptake inhibition, and locomotor stimulant activity of 2-substituted 3 beta-phenyltropane derivatives” (J Med Chem, 1997)
